# Screening data deposited in PubChem BioAssay by Johns Hopkins Ion Channel Center.
# Rows were chosen to be rich in hits. Some 3.5% of all compounds tested hit in one or more screens of this group.
# MrgX1 PAM: allosterically activates human MrgX1 receptor signaling; Q96LB2; MrgX1-HEK293, Fluo-4 calcium flux, FDSS; hits give high values; B-score at 10 µM; 310,000 tested, 0.63% active; AID 588675;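 active = plate-corrected calcium response at least 3 library SD above typical, normal starting fluorescence, not activating the receptor alone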;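 also: compound read alongside a low EC10 to EC30 dose of BAM8-22 agonist; peak minus trough fluorescence over baseline measured at the second addition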
# Target sequence (Q96LB2 whole entry, looked up): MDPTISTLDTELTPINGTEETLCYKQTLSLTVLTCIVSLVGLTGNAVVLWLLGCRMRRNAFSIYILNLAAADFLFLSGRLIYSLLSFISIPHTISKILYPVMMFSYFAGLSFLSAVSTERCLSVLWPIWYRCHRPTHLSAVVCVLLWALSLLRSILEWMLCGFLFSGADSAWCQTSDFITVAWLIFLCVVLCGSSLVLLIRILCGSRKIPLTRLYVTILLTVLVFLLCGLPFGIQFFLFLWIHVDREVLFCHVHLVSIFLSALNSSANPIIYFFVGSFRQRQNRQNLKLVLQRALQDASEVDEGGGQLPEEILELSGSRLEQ
# RGS4 pot: potentiators or activators of RGS4; HEK293 M3R/inducible RGS4, carbachol calcium flux Fluo4; hits give low values; B-score at 10 µM; 310,000 tested, 0.92% active;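 active = B-score of the integrated calcium signal more than 4 SD below the library mean, with starting fluorescence not abnormally high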;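 also: negative B-score means reduced calcium response which marks RGS4 activation or potentiation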
#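 Assay system: HEK293 FlpIn-TREx cells, stable M3R, doxycycline-inducible RGS4 / Probe or stimulus: carbachol, ECmax concentration / Times: overnight RGS4 induction, 30 min dye load 37 °C, 20 min compound RT / Signal: kinetic calcium fluorescence imaging with Fluo4-AM dye, 2 µM / Measure: Agonist-evoked peak-minus-minimum fluorescence over baseline, integrated ratio, B score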
# RGS4 inh: inhibitors of human RGS4; P49798; HEK293 M3R/RGS4 inducible, Fluo-4 calcium flux; hits give high values; triggered by carbachol at its EC20; B-score at 10 µM; 310,000 tested, 0.45% active;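 active = B-score, a plate-corrected calcium signal, over three deviations above library mean, with baseline fluorescence within five deviations of library mean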;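 also: RGS4 expression induced by doxycycline in cells with stable M3 receptor; B-score is computed from the integrated fluorescence ratio over baseline after carbachol; higher B-score means a larger calcium signal and so more RGS4 inhibition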
# Target sequence (P49798 whole entry, looked up): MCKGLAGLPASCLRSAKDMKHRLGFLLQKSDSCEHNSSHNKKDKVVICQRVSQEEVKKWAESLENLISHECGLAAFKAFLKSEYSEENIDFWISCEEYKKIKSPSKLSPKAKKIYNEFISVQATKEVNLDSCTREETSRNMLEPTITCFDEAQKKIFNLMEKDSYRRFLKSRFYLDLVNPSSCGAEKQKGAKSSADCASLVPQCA
# MrgX1 ag: activates human MrgX1 receptor signaling; 310,000 tested, 0.44% active; B-score at 10 µM; AID 588627; MrgX1-HEK293 cells, Fluo-4 calcium fluorescence, agonist mode; hits give high values; Q96LB2;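 active = calcium response B-score plate-corrected fluorescence ratio at least 3 library SD, with starting fluorescence B-score inside 5 SD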
#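 Material: HEK293 cells stably expressing human MrgX1 receptor | Quantity: 15,000 cells per well | Times: Cells plated overnight, dye loaded 0.5 h 37 °C, 0.5 h room temperature | Measured by: Kinetic Fluo-4 NW fluorescence of intracellular calcium | Control set: Positive and negative controls per plate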
# MrgX1 antag: antagonists of human MrgX1 receptor | 310,000 tested, 1.3% active | MRGX1-HEK293 calcium flux, Fluo-4, BAM8-22 antagonism; hits give low values | B-score at 10 µM | Q96LB2;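 active = calcium-response B-score plate-corrected more than 3 library SD below zero, starting fluorescence within 5 deviations, no agonist response on first addition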;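 also: peak minus trough fluorescence over baseline after final BAM8-22 challenge near maximal dose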
# Numbers stand for hits; 0 = inactive; - = no result given.
SMILES,MrgX1 PAM,RGS4 pot,RGS4 inh,MrgX1 ag,MrgX1 antag
COc1ccc(N2CCN(Cc3cc4c(cc3Br)OCCO4)CC2)cc1,0,-7,0,0,0
CCCCCCc1cc2cc(-c3nnc(-c4cc(OC)c(OC)c(OC)c4)o3)c(=O)oc2cc1O,0,0,0,80,0
N#Cc1c(NCCN)nc(-c2ccco2)c2c1CCCC2,0,0,0,0,0
O=C1CCCc2nc(N3CCN(C(c4ccccc4)c4ccccc4)CC3)ncc21,0,-7,0,0,0
COc1ccccc1CNC(=O)CS(=O)(=O)Cc1ccccc1,0,0,0,0,0
CCCN(Cc1nnc(-c2ccccc2Cl)o1)C(=O)c1cc(S(=O)(=O)N2CCOCC2)ccc1F,0,0,0,0,0
O=[N+]([O-])c1ccc(NC(=S)NCc2ccncc2)cc1,0,0,0,0,-4.7
O=C1Cc2ccccc2C(=O)N1c1cccc(Cl)c1,0,0,0,0,0
Cc1cc(SCC(=O)c2ccc3c(c2)OCO3)nc2ccccc12,0,0,0,0,0
c1ccc(C(c2ccccc2)N2CCN(c3nc4ccccc4n4cnnc34)CC2)cc1,0,-7.2,0,0,0
CN(C)CCC(Oc1ccccc1OCc1ccccc1)c1ccccc1 (stereo not given),0,0,0,0,0
COc1ccc(CN2CCN(C(=O)CC(C)C)CC2)cc1,0,0,0,0,0
Cc1cccc(N2CCN(C(=O)c3ccc(CS(=O)Cc4ccc(Cl)cc4)o3)CC2)c1C (stereo not given),0,0,0,0,0
CCN(CCCNC(=O)CNC(=O)c1nn(-c2ccc(OC)c(OC)c2)c(=O)c2ccccc12)c1ccccc1,0,0,0,0,0
CC(C)c1ccc(N(CC(=O)NCCSCc2ccco2)S(C)(=O)=O)cc1,7.1,0,0,0,0
CCCCCNCC(=O)Nc1cccc(C(=O)Nc2cccc(C(F)(F)F)c2)c1,0,0,0,0,-7
Cc1ccc(NC(=O)CSc2ccc(-c3ccc(-n4cccn4)cc3)nn2)c(C)c1,0,0,0,0,0
Clc1cccc(CNc2nc(-c3cccnc3)nc3ccccc23)c1,-,-9.2,0,-,-
COC(=O)N1[C@H](C)C=C[C@]1(Cc1ccccc1)C(=O)O,0,0,0,0,0
CCN(CC)CCN1C(=O)/C(=C\c2ccc(Cl)c([N+](=O)[O-])c2)SC1=Nc1ccc(OC)cc1,0,0,27,0,0
O=c1c2ccccc2c(-c2n[nH]c(=S)o2)nn1Cc1ccccc1,0,0,0,0,0
CCC(=O)N(CCC(c1ccc(C)cc1)c1ccco1)Cc1ccco1 (stereo not given),0,0,0,0,0
N#Cc1nc(-c2cccs2)oc1NCc1ccccc1,0,0,0,0,0
CCCCCCCCCC[n+]1cccc2c3ccccc3ccc21,-,-10,0,-,-
C/C(=C\c1ccccc1)C(=O)N1CCN(c2cccc(C(F)(F)F)c2)CC1,0,0,0,0,-4.9
SMILES,MrgX1 PAM,RGS4 pot,RGS4 inh,MrgX1 ag,MrgX1 antag
CC(=O)Oc1ccc2c(=O)c(/C=N/c3cc(=O)[nH]c(=S)[nH]3)coc2c1,14,0,0,0,0
CCOC(=O)c1cc(C#N)c(Oc2cccc(C(F)(F)F)c2)nc1-c1ccccc1,0,-7.8,0,0,0
O=[N+]([O-])c1c(Nc2ccccc2O)cc(Cl)c2nonc12,0,0,0,0,-12
O=C(COC(=O)C1=NNC(=O)CC1)NCCc1ccccc1,0,0,0,0,0
COCCNC(=O)c1sc2nc(-c3ccccc3)cn2c1C,0,0,0,0,0
CCCn1c(/N=C/c2ccccc2O)nc2ccccc21,0,0,0,0,0
CC(C)(C)C(=O)NC(=S)NNC(=O)c1ccc(Cl)cc1Cl,0,-7,0,0,0
Cc1cccc(C(=O)O/N=C2/CC3CCC2(C)C3(C)C)c1 (stereo not given),8.2,0,0,0,0
CCN1/C(=C\c2ccc3cc(C)ccc3[n+]2CC)Sc2cc(C)c(C)cc21,-,0,0,-,-
Cc1cnc(C)c(N2CCN(Cc3nc(-c4ccccc4)no3)CC2)n1,0,0,0,0,0
COc1c(Cl)cnn(-c2ccccc2)c1=O,0,0,0,0,0
C=CCn1c(-c2ccc([N+](=O)[O-])cc2)n[nH]c1=S,0,-7.7,0,0,0
CC1CCN(CCCCOc2ccc([N+](=O)[O-])cc2)CC1,0,-7.3,0,0,0
Cc1ccc(-c2csc(NC(=O)COC(=O)c3cccc(S(=O)(=O)N4CCOCC4)c3)n2)cc1,0,0,0,0,-4.8
Cc1nccn1CC(=O)N/N=C/c1cc(Br)cs1,0,0,0,0,-5.3
Cc1c([C@@H]2C[C@H]3CN(Cc4cccc(Cl)c4)C(=O)[C@]34CCCN24)cnn1C,0,0,0,0,0
Oc1ccccc1N1CCN(c2ncnc3scc(-c4ccc(F)cc4)c23)CC1,0,0,0,0,0
COc1ccc(N=C2S/C(=C\c3ccc(OCC(=O)O)cc3)C(=O)N2CCc2c[nH]c3ccccc23)cc1,-,0,0,-,-
COCc1ccc(CN2CCC(C(=O)Nc3cccc(-c4cccc(Cl)c4)c3)CC2)o1,0,-8.1,0,0,0
c1ccc(-c2c(-c3ccccc3)n(Cc3ccco3)c3ncnc(NCCCn4ccnc4)c23)cc1,0,-8.5,0,0,0
COC(=O)c1ccc(NC(=S)N2CCN(CCO)CC2)cc1,0,0,0,0,0
CCOC(=O)C1=C2NC(=O)c3ccccc3N2C(=O)C1,0,0,0,0,0
CCOCC(=O)Nc1ccc(S(=O)(=O)Nc2nccs2)cc1,0,0,0,0,0
O=C(OCC(=O)N(CCc1ccccc1)Cc1ccccc1)c1ccccc1NCCO,0,-8.4,0,0,0
CCOC(=O)c1c(-c2ccccc2)oc2ccc(OCC(O)CNCCN(C)C)cc12 (stereo not given),0,-7.6,0,0,0
COc1ccc(CNCCc2ccc(Cl)cc2)cc1OCc1ccccc1,0,0,0,0,-5.8
O=[N+]([O-])c1ccc(O)c(/C=N/NC2=NS(=O)(=O)c3ccccc32)c1,8.5,0,0,0,0
CN(CC(=O)Nc1ccccc1Cl)CC(=O)Nc1ccccc1[N+](=O)[O-],10,0,0,0,0
OC1(C#CCN2CCCC2)c2ccccc2-c2ccccc21,0,-7,0,0,0
